Numbered stars: 1 amine (or outer) side, 2 acyl side, 3 side chain; on linkers, the order of the positions; unused ones are H or OH. Bridge positions count the residues as written; N and C are the ends. Square brackets hold non-standard residues; d marks the D form. Peptide text beside a SMILES is read from it. * marks the point of attachment. Leu(3R-OH,Nα-propionyl) = CCC(=O)N[C@H](C(=O)*)[C@H](O)C(C)C; X2 = CC(=O)NC(C(=O)OC(C(C)C)C(N[*:1])C(=O)[*:2])C(O)C(C)C; X1 = CC(C)[C@@H](O[*:3])[C@H](N[*:1])C(=O)[*:2]; NMeT = CN[CH](C(=O)O)[CH](C)O; dPhLac = O=C(O)[C@H](O)Cc1ccccc1; PhLac = O=C(O)[CH](O)Cc1ccccc1; NMeA = CN[CH](C)C(=O)O; NMeDha = C=C(NC)C(=O)O
How the values were obtained:
[1] = target: P2Y1R (Homo sapiens, UniProt P47900); assay type: cell-based
P2Y1R, sequence (P47900 whole entry): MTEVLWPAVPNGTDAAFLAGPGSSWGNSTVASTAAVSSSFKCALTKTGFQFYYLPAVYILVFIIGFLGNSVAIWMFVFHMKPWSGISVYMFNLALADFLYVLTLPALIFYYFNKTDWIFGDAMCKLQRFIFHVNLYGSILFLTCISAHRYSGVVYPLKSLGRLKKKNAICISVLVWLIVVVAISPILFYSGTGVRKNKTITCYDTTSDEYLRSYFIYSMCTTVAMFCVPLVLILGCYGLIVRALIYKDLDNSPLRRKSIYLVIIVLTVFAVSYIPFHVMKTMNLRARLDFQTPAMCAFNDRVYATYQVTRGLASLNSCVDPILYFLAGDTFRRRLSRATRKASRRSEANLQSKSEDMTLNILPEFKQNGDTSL

[2] = target: M3 muscarinic receptor (Homo sapiens, UniProt P20309); assay type: cell-based
M3 muscarinic receptor, sequence (P20309 whole entry): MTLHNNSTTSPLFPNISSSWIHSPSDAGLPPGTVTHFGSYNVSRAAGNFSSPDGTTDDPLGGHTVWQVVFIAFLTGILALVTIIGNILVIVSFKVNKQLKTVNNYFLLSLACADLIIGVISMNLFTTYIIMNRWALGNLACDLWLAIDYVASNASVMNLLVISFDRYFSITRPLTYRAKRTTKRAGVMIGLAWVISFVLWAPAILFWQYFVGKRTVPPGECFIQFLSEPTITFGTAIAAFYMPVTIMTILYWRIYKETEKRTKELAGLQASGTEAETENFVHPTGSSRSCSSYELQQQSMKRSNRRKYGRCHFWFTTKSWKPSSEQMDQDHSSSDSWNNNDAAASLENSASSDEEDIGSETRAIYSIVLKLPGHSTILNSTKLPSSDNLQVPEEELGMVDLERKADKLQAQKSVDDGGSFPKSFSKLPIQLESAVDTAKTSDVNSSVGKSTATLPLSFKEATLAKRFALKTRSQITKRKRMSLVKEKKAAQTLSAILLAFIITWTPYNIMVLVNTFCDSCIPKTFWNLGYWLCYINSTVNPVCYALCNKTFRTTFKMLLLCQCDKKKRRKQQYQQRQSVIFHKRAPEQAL

[3] = target: P2Y1R (Gq-coupled) (Homo sapiens, UniProt P47900); assay type: cell-based
P2Y1R (Gq-coupled), sequence (P47900 whole entry): as the sequence (P47900 whole entry) above

[4] = target: P2Y12R (Gi-coupled) (Homo sapiens, UniProt Q9H244); assay type: cell-based
P2Y12R (Gi-coupled), sequence (Q9H244 whole entry): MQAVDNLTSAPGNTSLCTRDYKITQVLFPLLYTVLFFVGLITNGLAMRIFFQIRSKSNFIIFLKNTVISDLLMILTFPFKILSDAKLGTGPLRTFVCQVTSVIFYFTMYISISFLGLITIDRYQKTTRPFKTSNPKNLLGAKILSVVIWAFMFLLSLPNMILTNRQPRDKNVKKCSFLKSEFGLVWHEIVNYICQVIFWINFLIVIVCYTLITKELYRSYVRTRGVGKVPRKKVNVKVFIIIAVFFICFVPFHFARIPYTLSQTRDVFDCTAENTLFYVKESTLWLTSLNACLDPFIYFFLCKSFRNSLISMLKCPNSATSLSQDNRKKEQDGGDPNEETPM

[5] = system: platelet aggregation; details: cited from earlier work
[6] = system: Gαi subunits; details: cited from earlier work
[7] = target: Gi-coupled A1AR (Homo sapiens, UniProt P30542); assay type: cell-based
Gi-coupled A1AR, sequence (P30542 whole entry): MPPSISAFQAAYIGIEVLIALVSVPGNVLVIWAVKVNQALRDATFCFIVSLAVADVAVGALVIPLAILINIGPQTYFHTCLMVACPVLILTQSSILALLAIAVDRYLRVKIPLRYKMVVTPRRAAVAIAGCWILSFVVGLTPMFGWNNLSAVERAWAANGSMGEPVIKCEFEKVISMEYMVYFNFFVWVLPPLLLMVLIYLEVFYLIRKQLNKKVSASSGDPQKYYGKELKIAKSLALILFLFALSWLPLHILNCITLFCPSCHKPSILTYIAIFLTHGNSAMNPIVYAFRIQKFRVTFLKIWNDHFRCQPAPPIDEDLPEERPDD

[8] = target: recombinant human A2BAR (Gαs) (Homo sapiens, UniProt P29275); assay type: cell-based
recombinant human A2BAR (Gαs), sequence (P29275 whole entry): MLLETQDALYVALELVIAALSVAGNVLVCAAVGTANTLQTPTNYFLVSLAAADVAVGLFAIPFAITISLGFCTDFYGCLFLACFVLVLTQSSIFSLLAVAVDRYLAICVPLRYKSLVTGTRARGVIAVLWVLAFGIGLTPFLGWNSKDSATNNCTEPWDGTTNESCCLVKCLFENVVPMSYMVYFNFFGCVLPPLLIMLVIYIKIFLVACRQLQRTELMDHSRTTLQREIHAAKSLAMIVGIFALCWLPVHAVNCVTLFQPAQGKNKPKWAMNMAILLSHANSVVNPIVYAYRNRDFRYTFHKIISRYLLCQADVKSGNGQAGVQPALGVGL

[9] = target: Gi-coupled P2Y12R (Homo sapiens, UniProt Q9H244); assay type: cell-based
Gi-coupled P2Y12R, sequence (Q9H244 whole entry): as the sequence (Q9H244 whole entry) above

[10] = cited from earlier work
[11] = target: endogenous A1AR (Mesocricetus auratus, UniProt A0A1U8BVR4); assay type: cell-based, Syrian hamster
endogenous A1AR, sequence (A0A1U8BVR4 1-326): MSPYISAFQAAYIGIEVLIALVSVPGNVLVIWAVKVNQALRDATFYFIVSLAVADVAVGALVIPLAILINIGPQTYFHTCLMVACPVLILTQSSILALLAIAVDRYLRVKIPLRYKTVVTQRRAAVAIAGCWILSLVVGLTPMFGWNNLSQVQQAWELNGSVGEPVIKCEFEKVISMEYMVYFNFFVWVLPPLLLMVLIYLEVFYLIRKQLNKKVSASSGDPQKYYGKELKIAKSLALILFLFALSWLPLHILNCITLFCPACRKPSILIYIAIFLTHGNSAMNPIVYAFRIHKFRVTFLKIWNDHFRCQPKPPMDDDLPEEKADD

[12] = system: Gαq-coupled T1R1/T1R3 heterodimeric taste receptor; details: MIN6 cells; cited from earlier work
[13] = target: recombinant human M3 muscarinic receptor (Gαq) (Homo sapiens, UniProt P20309); assay type: cell-based
recombinant human M3 muscarinic receptor (Gαq), sequence (P20309 whole entry): as the sequence (P20309 whole entry) above

[14] = target: human A1AR (Gi-coupled) (Homo sapiens, UniProt P30542); assay type: cell-based
human A1AR (Gi-coupled), sequence (P30542 whole entry): as the sequence (P30542 whole entry) above

[15] = system: ERK1/2 activation; experiment: ERK1/2 activation mediated through various GPCRs; assay type: cell-based
Summary of the method: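 CHO (A1AR, M2, M3) or 1321N1 (P2Y1R) cells were seeded at 30,000 cells/100 μl and serum-starved overnight after attachment. Pretreatment was test compound or GO6983 (10 μM) for 30 min, or pertussis toxin (200 ng/ml) overnight. Agonists in Hank's buffered salt solution were applied for 5 min. Cells were lysed and p-ERK1/2 (Thr202/Tyr204) was read by AlphaScreen SureFire.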

[16] = system: Gα16; details: 1 μM; cited from earlier work
[17] = target: A1AR (Homo sapiens, UniProt P30542); assay type: cell-based
A1AR, sequence (P30542 whole entry): as above

[18] = target: endogenous human P2Y1R (Homo sapiens, UniProt P47900); assay type: cell-based
endogenous human P2Y1R, sequence (P47900 whole entry): as the sequence (P47900 whole entry) above

[19] = target: M2 muscarinic receptor (Gi-coupled) (Homo sapiens, UniProt P08172); assay type: cell-based
M2 muscarinic receptor (Gi-coupled), sequence (P08172 whole entry): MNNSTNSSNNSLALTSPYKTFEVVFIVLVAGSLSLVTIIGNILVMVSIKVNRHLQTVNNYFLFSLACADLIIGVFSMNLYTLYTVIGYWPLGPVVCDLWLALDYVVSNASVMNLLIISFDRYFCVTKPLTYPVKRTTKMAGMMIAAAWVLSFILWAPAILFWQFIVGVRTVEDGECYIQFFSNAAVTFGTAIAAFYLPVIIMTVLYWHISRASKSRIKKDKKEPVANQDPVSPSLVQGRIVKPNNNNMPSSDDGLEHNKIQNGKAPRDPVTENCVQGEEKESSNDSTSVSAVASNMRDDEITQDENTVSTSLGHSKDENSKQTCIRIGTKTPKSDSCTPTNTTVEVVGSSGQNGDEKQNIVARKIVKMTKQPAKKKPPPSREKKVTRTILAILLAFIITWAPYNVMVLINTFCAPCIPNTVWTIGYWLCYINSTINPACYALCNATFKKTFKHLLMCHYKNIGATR

[20] = target: recombinant human A2AAR (Homo sapiens, UniProt P29274); experiment: CGS21680-induced cAMP accumulation in CHO cells expressing the A2AAR; assay type: cell-based; details: data not shown
recombinant human A2AAR, sequence (P29274 whole entry): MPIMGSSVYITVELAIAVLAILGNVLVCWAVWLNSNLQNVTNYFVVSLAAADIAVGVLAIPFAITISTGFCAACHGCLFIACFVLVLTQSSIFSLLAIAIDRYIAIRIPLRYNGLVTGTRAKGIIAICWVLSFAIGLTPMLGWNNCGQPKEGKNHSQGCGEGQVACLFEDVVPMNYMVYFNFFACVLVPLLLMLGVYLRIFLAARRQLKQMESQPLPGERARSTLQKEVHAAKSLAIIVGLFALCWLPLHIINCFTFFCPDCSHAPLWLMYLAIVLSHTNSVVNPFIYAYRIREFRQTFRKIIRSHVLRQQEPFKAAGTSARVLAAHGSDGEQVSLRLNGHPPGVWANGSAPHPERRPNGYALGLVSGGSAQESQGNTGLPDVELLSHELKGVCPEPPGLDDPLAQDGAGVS
Summary of the method: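 CHO cells stably expressing human A2AAR were grown in DMEM with 10% FBS, penicillin/streptomycin and glutamine, then plated in 96-well plates overnight. Cells were pretreated with test compound (300 nM) for 30 min or with pertussis toxin (200 ng/ml) overnight. Agonist was then added with rolipram (10 μM). Supernatant was removed, cells were lysed in 0.3% Tween-20, and cAMP was measured by AlphaScreen.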

[21] = target: M2 muscarinic receptor (Homo sapiens, UniProt P08172); assay type: cell-based
M2 muscarinic receptor, sequence (P08172 whole entry): as the sequence (P08172 whole entry) above

[22] = target: Gαq-coupled P2Y1R (Homo sapiens, UniProt P47900); experiment: Akt1/2/3 phosphorylation in 1321N1 cells expressing the P2Y1R; assay type: cell-based; details: UBO-QIC 100 nM
Gαq-coupled P2Y1R, sequence (P47900 whole entry): as the sequence (P47900 whole entry) above
Summary of the method: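 1321N1 astrocytoma cells expressing human P2Y1R were seeded at 30,000 cells/100 μl in complete medium. After attachment they were serum-starved overnight, pretreated with test compound (100 nM) for 30 min, then given agonist in Hank's buffered salt solution for 20 min. Lysed cells were assayed for p-Akt1/2/3 (Ser473) by AlphaScreen SureFire. Mean ± SEM of 3 independent experiments in duplicate.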

[23] = system: Gαq; details: cited from earlier work
[24] = system: Gα15; details: cited from earlier work
[25] = system: Gβγ; details: 10 μM, 5 min pretreatment; compared with PTX 50 ng/ml for 6 h; cited from earlier work
[26] = system: Gαq; details: 10 μM, 5 min pretreatment; cited from earlier work

COc1ccc2c(c1)c(C1=C(c3c[nH]c4ccccc34)C(=O)NC1=O)cn2CCCN(C)C [GO6983, 3-[1-[3-(dimethylamino)propyl]-5-methoxy-1H-indol-3-yl]-4-(1H-indol-3-yl)-1H-pyrrole-2,5-dione]
Effect on ERK1/2 phosphorylation [1]: completely blocked | Effect on ERK1/2 phosphorylation [2]: completely blocked

C=C1C(=O)N[C@@H](C)C(=O)N(C)[C@@H](C)C(=O)N[C@@H]([C@H](OC(=O)[C@@H](NC(=O)CC)[C@H](O)C(C)C)C(C)C)C(=O)N(C)[C@@H]([C@@H](C)OC)C(=O)O[C@H](C(C)C)[C@H](NC(C)=O)C(=O)O[C@H](Cc2ccccc2)C(=O)N1C [UBO-QIC, L-threonine, (3R)-N-acetyl-3-hydroxy-L-leucyl-(αR)-α-hydroxybenzenepropanoyl-2,3-didehydro-N-methylalanyl-L-alanyl-N-methyl-L-alanyl-(3R)-3-[[(2S,3R)-3-hydroxy-4-methyl-1-oxo-2-[(1-oxopropyl)amino]pentyl]oxy]-L-leucyl-N,O-dimethyl-, (7→1)-lactone] (Ac-[X1][dPhLac][NMeDha]A[NMeA][X1](Leu(3R-OH,Nα-propionyl))[NMeT](Me); ester 1-C)
Effect on agonist effects (calcium) [3]: completely blocked | Effect on calcium responses [3]: completely blocked | Block of the maximal agonist effect in ERK1/2 phosphorylation [1]: ≤ 30% | Effect on agonist effects (calcium) [4]: completely blocked | Effect on calcium responses [4]: completely blocked | Effect on platelet aggregation [5]: inhibit platelet aggregation | Effect on phosphorylation of protein kinase B (Akt) [6]: no effect | Effect on Akt1/2/3 activity [7]: no effect | Effect of inhibitor on NECA-induced cAMP accumulation [8]: did not show any effect | Effect on Akt1/2/3 activity [9]: no effect | Effect on the maximum effect of 2MeSADP-stimulated Akt activity [9]: modest but significant inhibition | Effect on blood pressure [10]: decrease blood pressure | Effect on CPA-induced intracellular calcium mobilization [11]: completely blocked | Effect on ERK1/2 stimulation [12]: only partially reduced | Effect of inhibitor on carbachol-induced Ca2+ transients [13]: completely blocked | Effect on agonist effects (calcium) [14]: completely blocked | Effect on calcium responses [14]: completely blocked | Effect on ERK1/2 activation ([15]; UBO-QIC 10 nM, initial experiment): little if any effect | Effect on agonist concentration-response curves, ERK1/2 ([15]; in all cases (P2Y1, A1AR, M2, M3)): somewhat non-parallel right shift | Effect on Gα16 [16]: could inhibit Gα16 | Block of the maximal agonist effect in ERK1/2 phosphorylation [17]: ≤ 30% | Effect on MRS2365-mediated calcium transients [18]: antagonizes | Effect on agonist effects (calcium) [19]: completely blocked | Effect on calcium responses [19]: completely blocked | Effect on CGS21680-induced cAMP accumulation [20]: did not affect | Block of the maximal agonist effect in ERK1/2 phosphorylation [21]: ≤ 30% | Effect on 2MeSADP-induced Akt1/2/3 phosphorylation [22]: completely inhibited

C=C1C(=O)NC(C)C(=O)N(C)C(C)C(=O)NC(C(OC(=O)C(NC(C)=O)C(O)C(C)C)C(C)C)C(=O)N(C)C(C(C)OC)C(=O)OC(C)C(NC(C)=O)C(=O)OC(Cc2ccccc2)C(=O)N1C (stereo not drawn) [YM-254890] (Ac-T[PhLac][NMeDha]A[NMeA][X2][NMeT](Me); ester 1-C; configuration not given here)
Effect on release of GDP from Gαq [23]: inhibits the release of GDP from Gαq | Effect on Gα15-mediated Ca2+ release [24]: only a small effect | Inhibition of fMLP-induced Ca2+ mobilization [25]: to a lesser extent than pertussis toxin | Inhibition of UTP-mediated Ca2+ release [26]: much larger inhibition

Reference: paper PMC4839537 (Biochemical pharmacology, 2016)
